For 69 compounds, cytotoxicity results are on record in ChEMBL document CHEMBL4513216, “Probing the Open Global Health Chemical Diversity Library for Multistage-Active Starting Points for Next-Generation Antimalarials” (ACS Infect Dis, 2020).

SMILES strings stand for the structures.

A short description of the data set: Toxicity liver stage against HepG2, at 10uM. Type of data set: cell-based. Set-up: test concentration 10 uM, cell line HepG2-A16-CD81EGFP. The following applies: human, HepG2-A16-CD81EGFP cells; read-out: INHIBITION
A digest of the protocol:
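Uninfected HepG2-A16-CD81EGFP cells, 3 × 10^3 per well, 1536-well, plated on prespotted compound at 10 μM final, parasite-free screening media added to match infected plates; puromycin 10 μM positive, DMSO 0.5% negative; run in parallel with 48 h PbLuc assay at 37 °C, 5% CO2; viability by CellTiter-Glo luminescence, normalized to controls.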
Take `CN(CCc1ccccc1)Cc1nc(-c2cnccn2)no1`: the cytotoxicity at 10 µM is -0.911%. The same measure for `CCCN1CCN(C(=O)CCn2cccc2)CC1`: 6.14%; for `CCOc1ccccc1C(=O)N1CC(=O)N(C2CCC2)CC(O)C1` (centres undefined): 2.55%.

With `NC(=O)[C@@H]1CN2CCN(C(=O)C3CC3)C[C@@H]2[C@H]1c1ccccc1`, the cytotoxicity at 10 µM was determined as 3.88%. For `N#Cc1cccc(CN2CCO[C@@H]3CNC[C@@H]32)c1`, the cytotoxicity at 10 µM worked out at 8.94%. With `O=C(NC1CC1)N1CCOC2(CCCN(c3cccc(F)c3)C2)C1` (centres undefined), the cytotoxicity at 10 µM is 4.23%. The same measure for `CN(C)C(=O)N1CCCC2(CCN(Cc3ccc(Cl)c(F)c3)C2)C1` (centres undefined): 7.07%.

On to `CN1C2(CCN(Cc3ccc(F)cc3)C2)c2ccccc2S1(=O)=O` (centres undefined), for which the cytotoxicity at 10 µM is 13.5%.

On to `CC1=N[C@@]2(CC[C@@H]3CN(C(=O)NC(C)C)C[C@@H]32)C(=O)N1CC1CC1`, for which the cytotoxicity at 10 µM was 7.1%. The same measure for `Cn1cnc2c1C(COCc1cccnc1)N(Cc1ccccc1)CC2` (centres undefined): 13.5%; for `Cc1occc1C(=O)N1C[C@@H](C(=O)N2CCCCO2)C[C@H]2OCC[C@H]21`: 12.1%. `O=C(c1ccno1)N1CCO[C@]2(CCC[C@@H]2COCc2ccncc2)C1`: the cytotoxicity at 10 µM was found to be 10.2%. As to `c1cncc(CN2CCCn3nnc(CN4CCCCC4)c3C2)c1`, the cytotoxicity at 10 µM worked out at 12.8%. For the compound `O=C1CC(c2ccc(C(F)(F)F)cc2)c2c(n3ccsc3nc2=O)N1` (centres undefined), the cytotoxicity at 10 µM was -1.4%. With `CC(=O)c1cccc(NC(=O)Cn2cc(-c3ccccc3)ncc2=O)c1`, the cytotoxicity at 10 µM is -2.45%.

For `CN1CC(Oc2ccc(Cl)cc2)=NC(SCC(=O)Nc2ccccc2)=N1`, the cytotoxicity at 10 µM was -0.943%. The same measure for `c1ccc(OCCCNCc2cccs2)nc1`: -0.336%; for `CCC(C)NC(=O)CCNC(=O)c1c[nH]cc1-c1cccc(OC)c1` (centres undefined): 6.98%. `O=C(c1cc2c([nH]c1=O)CCC2)N1CCCCCC1c1ccncc1` (centres undefined): the cytotoxicity at 10 µM is -9.31%. The same measure for `CC(C)Oc1ncc(C(=O)N2CCC(CC(N)=O)CC2)cc1Cl`: -9.47%; for `CC(C)(C)c1n[nH]c(C2CN(C(=O)CCCn3cccn3)CCO2)n1` (centres undefined): -0.839%. In the case of `CC(C)C[C@H](NC(=O)CNC(=O)OC(C)(C)C)C(=O)OC(C)(C)C`, the cytotoxicity at 10 µM was found to be 11.9%. `CC(NC(=O)C1CCN(S(N)(=O)=O)CC1)c1cccc(OC(F)F)c1` (centres undefined): the cytotoxicity at 10 µM is -8.5%. As for `CCCN(CC1CC1)C(=O)Cn1ccccc1=O`, the cytotoxicity at 10 µM is 9.09%. The same measure for `O=c1c(-c2ccnc(NC3CCOCC3)n2)cnc2sc(Cl)cn12`: -0.962%; for `COc1ccc(OC)c(C(C(=O)O)N2CCSCC2)c1` (centres undefined): -1.02%. As for `Cc1cc(C)cc(CCC(=O)NC(C)c2nnn[nH]2)c1` (centres undefined), the cytotoxicity at 10 µM is 0.686%. The same measure for `CCc1cn[nH]c1C1CCCN(C(=O)c2cnc(NC(C)C)nc2)C1` (centres undefined): -13.2%; for `CN1CCC(n2nc(Cc3cccs3)nc2-c2ccncc2)CC1`: -7.76%. As for `CC(C)n1cnnc1CN1C(=O)CCc2ccccc21`, the cytotoxicity at 10 µM turned out to be 0.0849%. For the compound `Cc1nccn1CCN(C)C(=O)C1CCN(C(=O)C2CCC2)CC1`, the cytotoxicity at 10 µM was -1.45%. The same measure for `CC(C)c1cc(C2CCN(C(=O)Cn3cncn3)CC2)[nH]n1`: 3.65%.

Regarding `Cc1[nH]c2ccc(CNc3cc(C#N)ccn3)cc2c1C`, the cytotoxicity at 10 µM is -8.4%. `Cc1cccc2cc(C(=O)N3CCSCC3)n(C)c12`: the cytotoxicity at 10 µM amounted to 6.25%. The same measure for `CN1CCN(Cc2ccc(Cl)cc2)CC1C(=O)O` (centres undefined): -2.31%; for `Cc1ccc2nc(-c3nc4c([nH]3)CC(C)(C)CNC4=O)cn2c1`: 5.31%; for `CCn1cc(CN(C)Cc2cnn(-c3ccc(F)cc3)c2)cn1`: -5.44%.

For the compound `Cc1nc(CNC(=O)c2cc(COc3ccccc3F)[nH]n2)n[nH]1`, the cytotoxicity at 10 µM is -7.42%. Take `Cc1ccccc1CCC(=O)N1CCc2ncnc(NCCO)c2CC1`: the cytotoxicity at 10 µM was -21%. The same measure for `Cc1csc2c(N3CCNC(C(=O)NCc4cccnc4)C3)ncnc12` (centres undefined): 1.74%; for `CN(CCCOc1ccccc1Cl)C(=O)CN1CCNC1=O`: -0.2%; for `Cc1cnn(C2CN(CC(=O)NCC(C)C)C2)c1`: -1.33%. In the case of `Cc1cc(C)c(CNC(=O)NCC(O)c2ccccc2F)c(=O)[nH]1` (centres undefined), the cytotoxicity at 10 µM is -0.185%. The same measure for `COc1ccc(C(O)CNC(=O)NCc2c(C)cc(C)[nH]c2=O)cc1` (centres undefined): -2.99%; for `O=C(NCc1ccccc1Cn1cncn1)C1CCCC1`: -2.34%. The same measure for `CN(C(=O)CN1CCC(NC(=O)c2cccs2)CC1)c1ccccc1`: -8.55%; for `O=C(NCc1cc[nH]n1)N1CCCC(N2CCCC2)C1` (centres undefined): -3.18%.

Regarding `CCCc1n[nH]c(C2CN(C(=O)c3cccnc3N(C)C)CCO2)n1` (centres undefined), the cytotoxicity at 10 µM was -2.91%. The same measure for `CN1CC(C(=O)NCCOc2ccc3c(c2)OCO3)CC1=O` (centres undefined): -4.35%. Take `COCCCN1CCC(N(Cc2noc(C)n2)C(C)=O)C1` (centres undefined): the cytotoxicity at 10 µM was -4.22%.

Turning to `Cn1cc(Cl)cc1C(=O)N1CCCN(Cc2ccccc2)CC1`, the cytotoxicity at 10 µM is -5.19%. For `Cc1cc(NC(=O)CCN2CCCCC2Cn2cncn2)no1` (centres undefined), the cytotoxicity at 10 µM worked out at 4.23%. The same measure for `CCNC(c1ccc(CC)cc1)c1cccnc1` (centres undefined): -5.4%; for `NC(=O)c1cc(C2CCCN(CCOCC(F)(F)F)C2)n[nH]1` (centres undefined): -11.8%; for `CC(C)(C)c1n[nH]c(C2CN(C(=O)c3ccsc3)CCO2)n1` (centres undefined): -12.3%.

For the compound `c1cnn(C2CN(Cc3nc(-c4ccsc4)no3)C2)c1`, the cytotoxicity at 10 µM is -12.2%. As for `Cc1cc(NC(=O)NCc2ccccn2)n(C)n1`, the cytotoxicity at 10 µM is 2.14%. Regarding `CN1CCCc2cc(CNC(=O)c3ccc(NC4CC4)nc3)ccc21`, the cytotoxicity at 10 µM is -3.03%. Regarding `Cc1ccc(CC(=O)N2CCCCC2c2nc(C)cs2)cn1` (centres undefined), the cytotoxicity at 10 µM amounted to 2.6%. For the compound `O=C(C[C@@H]1COC[C@H]2CN(CC3CC3)C[C@@H]12)N1CCCCO1`, the cytotoxicity at 10 µM was found to be 4.08%. Regarding `Cc1ccnc(OC[C@@]23CCO[C@@H]2CCN(c2ncc(F)cn2)C3)n1`, the cytotoxicity at 10 µM is 10.9%. The same measure for `CC(C)NC(=O)[C@H]1C[C@@H]2[C@@H](C1)OCCN2Cc1ccsc1`: 9.49%. On to `COCCNC(=O)[C@@H]1CN(Cc2sccc2C)C[C@H]2OCC[C@H]21`, for which the cytotoxicity at 10 µM was 2.98%. The same measure for `CC(C)NC(=O)[C@H]1C[C@@H]2[C@@H](C1)OCCN2Cc1nccs1`: 6.1%. Take `O=C(N1CCOCC1)[C@@]12CCO[C@@H]1CCN(C1CCC1)C2`: the cytotoxicity at 10 µM was found to be 3.33%. The same measure for `CN(C)Cc1cnc2n1CCN(Cc1ccsc1)CC2`: -10.4%. Turning to `O=C(c1ccc(F)cc1)N1C[C@H]2CCC[C@@]2(COCc2ccncc2)C1`, the cytotoxicity at 10 µM was 8.04%. For `CCc1nccn1CC(=O)N1C[C@@H]2CC[C@H]1CN(S(=O)(=O)N(C)C)C2`, the cytotoxicity at 10 µM was -6.38%. Take `O=C(CSCC1CC1)N1C[C@H]2CC[C@@H](C1)N(Cc1ccccn1)C2=O`: the cytotoxicity at 10 µM is 5%.
